Assay outcomes as filed in PubChem.
Sampled rows, rich in hits. Any-hit rate of the full collection: about 2.9%.
PfM18AAP inh – PfM18AAP inhibitors, malaria aminopeptidase, primary screen, biochemical, QFRET, recombinant enzyme; H-Glu-NHMec fluorogenic cleavage; M18 aspartyl aminopeptidase (Plasmodium falciparum 3D7); 290,000 tested, 1.2% active; inhibition, % at 7.35 µM; AID 1822, 2009;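 active = inhibition above the campaign mean inhibition over all tested compounds plus 3 SD, cut at about 28% in these data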;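 also: 0% = plate median of test compound wells and 100% = 2 mM ZnCl2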
RanGTP-Impb inh – inhibitors of RanGTP-importin-beta interaction, primary screen, biochemical, FRET, CFP-Ran, YFP-importin-beta, homogeneous; Ran GTPase (GTP-bound) - importin-beta complex; inhibition, % (test concentration not listed); AID 2216, 2009; 300,000 tested, 1.1% active; cell-free CFP-Ran/YFP-importin-beta FRET ratio;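 active = more than half of the replicate wells show a fall in the fluorescence ratio signal beyond about 16%, limit read from the data, passing the limit was not always enough; inconclusive = exactly half of the replicate wells pass the set limit; inactive = fewer than half of replicates pass the limit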;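 also: 0% = DMSO wells and 100% = Ran loaded with GDP instead of GTP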
Runt-SMMHC FRET – inhibitors of RUNX1 Runt–CBFb-SMMHC binding, primary screen, biochemical, FRET, Cerulean-Runt, Venus-CBFb-SMMHC, uHTS. 220,000 tested, 0.74% active. inhibition, % at 20 µM. Cerulean-Runt/Venus-CBFb-SMMHC FRET ratio 530/480, 1 h. Runt-related transcription factor 1 (Homo sapiens) + Core-binding factor subunit beta …;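 active = mean inhibition across duplicate retests at 20 µM reaching about 50%, limit read from the data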;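 also: 0% = DMSO wells and 100% = wells with excess untagged CBFb-SMMHC; inhibitors lower the FRET ratio by blocking Runt binding to CBFb-SMMHC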
Hck-Nef inh – inhibitors of Nef-activated human Hck kinase, primary screen, biochemical, Z-Lyte FRET, 384-well, Hck-YEEI; Recombinant Hck-YEEI plus Nef, Z-Lyte FRET kinase assay; inhibition, % at 20 µM; 220,000 tested, 0.68% active; AID 463187, 2010;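 active = Hck-Nef kinase inhibition above about 50%, limit read from the data; inactive = inhibition below that limit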;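 also: 0% = DMSO with Hck plus Nef and 100% = Hck alone without Nef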
Target sequence (P08631 whole entry, looked up): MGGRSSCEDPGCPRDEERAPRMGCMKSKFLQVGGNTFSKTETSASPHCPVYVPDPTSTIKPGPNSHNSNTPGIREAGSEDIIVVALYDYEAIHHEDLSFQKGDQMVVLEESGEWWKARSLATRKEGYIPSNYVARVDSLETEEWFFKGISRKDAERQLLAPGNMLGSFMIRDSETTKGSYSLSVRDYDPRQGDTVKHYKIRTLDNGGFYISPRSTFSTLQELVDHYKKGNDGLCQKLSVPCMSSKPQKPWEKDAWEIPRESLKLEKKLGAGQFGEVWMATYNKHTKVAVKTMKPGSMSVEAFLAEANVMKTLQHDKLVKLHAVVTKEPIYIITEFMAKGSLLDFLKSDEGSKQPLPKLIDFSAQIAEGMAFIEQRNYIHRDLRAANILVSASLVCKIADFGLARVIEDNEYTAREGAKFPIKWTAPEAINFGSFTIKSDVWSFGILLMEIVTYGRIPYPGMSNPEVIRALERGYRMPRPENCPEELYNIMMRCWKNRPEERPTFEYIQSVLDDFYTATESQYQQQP
RBBP9 inhibitor – human RBBP9 inhibitors, primary screen, biochemical, fluorescence polarization, FP-Rh probe, HTS; Serine hydrolase RBBP9 (Homo sapiens), O75884; recombinant RBBP9; inhibition, % at 7.94 µM; 220,000 tested, 0.2% active; AID 1515, 2009;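 active = inhibition above the campaign mean of all tested compounds plus 3 SD, cut at about 14% in these data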;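 also: plate controls were DMSO wells with RBBP9 for no effect and wells lacking RBBP9 protein for full effect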
Target sequence (O75884 whole entry, looked up): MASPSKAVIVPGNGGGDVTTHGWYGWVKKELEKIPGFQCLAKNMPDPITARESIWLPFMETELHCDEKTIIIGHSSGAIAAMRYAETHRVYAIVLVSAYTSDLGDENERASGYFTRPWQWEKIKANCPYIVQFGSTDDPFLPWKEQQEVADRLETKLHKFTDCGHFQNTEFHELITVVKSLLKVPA
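Test system: recombinant human RBBP9. Quantity: 2.5 µM RBBP9 dispensing solution, before mixing. Detection: FP readout at 525/598 nm. Reagent: Serine-hydrolase probe FP-Rh, 375 nM pre-mixing. Measure: % inhibition. Control set: DMSO-treated enzyme wells and wells lacking RBBP9. Buffer or medium: Tris-NaCl-Pluronic buffer, pH 8.0. Times: preincubation 30 min plus labeling 45 min at 25 °C.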
Runt-CBFb FRET – inhibitors of RUNX1 Runt–CBFb binding, primary screen, biochemical, FRET, Cerulean-Runt, Venus-CBFb, uHTS. inhibition, % at 20 µM. Cerulean-Runt/Venus-CBFb FRET ratio 530/480, 1 h. Runt-related transcription factor 1 (Homo sapiens) + Core-binding factor subunit beta …. 220,000 tested, 0.46% active;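 active = inhibition over about 50% at 20 µM in the single-dose screen, limit read from the data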;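 also: 0% = DMSO wells and 100% = excess unlabeled CBFb competitor control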
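Reagent – Venus-CBFb binding partner, 100 nM · Assay system – Cerulean-tagged RUNX1 Runt domain (FRET donor) fusion protein · Input – 100 nM per protein · Incubation – two 1 h room-temperature incubations shielded from light · Measured by – FRET fluorescence · Medium – Tris buffer pH 7.5 with salts and BSA · Benchmarks – unlabeled CBFb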
Runt-CBFb TRFRET – inhibitors of RUNX1 Runt–CBFb binding, biochemical, TR-FRET. shares compounds with Runt-CBFb FRET. TR-FRET RUNX1 Runt domain-CBFb binding. inhibition, % at 20 µM. 480 tested, 20% active. AID 1502, 2009; in the data active = inhibition above about 40%
* hit, by the source's call; u = inconclusive; x = not tested or not shown.

SMILES | PfM18AAP inh | RanGTP-Impb inh | Runt-SMMHC FRET | Hck-Nef inh | RBBP9 inhibitor | Runt-CBFb FRET | Runt-CBFb TRFRET
COc1ccc(CCNC(=S)c2ccccc2)cc1OC | -7.0 | 2.9 | x | x | x | x | x
O=C(NNc1c2ccccc2nc2ccccc12)c1ccc(O)cc1 | 19.7 | 36.2* | 57.6* | 0.5 | -6.0 | 51.7* | -45.3
Cc1ccccc1C(=O)NCC(c1ccco1)N1CCc2ccccc2C1 (stereo unspecified) | x | -0.6 | x | x | x | x | x
NS(=O)(=O)c1ccc(NC(=S)NCc2ccccc2)cc1 | 21.1 | 5.3 | 28.1 | 2.7 | -7.5 | 51.5* | 6.0
Cc1cc(=O)oc2c(CN3CCC(C)CC3)c(O)c(Cl)cc12 | -2.6 | x | 140.2* | 117.9* | -2.1 | 77.2* | 41.2*
Cc1ccc(/C=C2\CCC3=C2OC(N)=C(C#N)C3c2ccc(C)cc2)cc1 (stereo unspecified) | 2.0 | -81.2 | -74.1 | 3.7 | 1.7 | -31.4 | x
CCC(=O)c1cc2c(C)cc(=O)oc2c(C)c1O | 4.4 | 2.3 | 65.3 | -0.9 | -3.8 | 26.8 | x
CN(c1ccccc1)S(=O)(=O)c1cccc2ccccc12 | -3.0 | 1.9 | x | x | x | x | x
Cc1c(C)c2cc(Cl)c(O)c(CN3CCCC(C)C3)c2oc1=O (stereo unspecified) | 1.3 | u | 139.4* | 81.4* | -7.5 | 83.6* | 32.6
Cc1ccc(S(=O)(=O)Nc2cccc(C(=O)NCC3CCCO3)c2)cc1F (stereo unspecified) | x | -2.4 | x | x | x | x | x
Cn1ccnc1Sc1nc2ccccc2nc1NS(=O)(=O)c1ccccc1 | 28.8* | u | 73.0* | -2.5 | 4.9 | 60.9* | 54.5*
CCn1cnc2cc(NCc3ccc(Br)cc3)ccc21 | -14.9 | u | x | x | x | x | x
O=S(=O)(c1ccc(NC(=S)N2CCN(c3ccccc3F)CC2)cc1)N1CCOCC1 | 0.9 | -0.1 | -0.4 | 1.3 | -6.1 | -0.4 | x
CC(C)S(=O)(=O)C1=NSC2=NC(=O)/C(=C\c3ccc(-c4cccc(C(=O)O)c4)o3)C(=N)N21 | 8.9 | x | 65.5 | 30.0 | -10.0 | 59.6* | 21.2
CCCc1cc(=O)oc2c(CN3CCCC3)c(O)ccc12 | 0.3 | 8.9 | 122.1* | 93.3* | -4.2 | 54.3* | -13.3
COc1ccc(-c2noc(CCC(=O)N3CCC(C)CC3)n2)cc1 | 4.4 | 0.2 | -1.8 | 0.5 | -1.8 | 85.1* | -1.9
CC1CCCN(Cc2c(O)ccc3c(=O)c(-c4nc5ccccc5s4)c(N)oc23)C1 (stereo unspecified) | -1.3 | 2.6 | -3.9 | -1.5 | -12.6 | -3.5 | x
O=C1C2C3C=CC(CO)(O3)C2C(=O)N1c1ccccc1-c1ccccc1 (stereo unspecified) | -139.9 | x | 67.8* | 5.4 | 33.2* | 61.4* | 70.5*
Cc1[nH]c2ccccc2c1C1=NNC(=Nc2ccc(F)cc2)SC1 | 6.2 | x | 47.2 | 0.5 | -2.2 | 53.4* | -1.5
Cc1c(Cc2ccccc2)c(=O)oc2cc(O)ccc12 | 2.6 | 3.8 | 127.6* | 138.9* | -6.3 | 66.3* | -4.7
C=CCN1C(=O)/C(=C2/Sc3ccc(OC)cc3N2C)SC1=NCc1ccccc1 | 11.4 | 1.1 | 36.6 | -45.4 | 0.6 | 51.2* | 10.5
CC(=O)c1ccc(OCCCC(=O)Nc2cccc(-c3nn[nH]n3)c2)cc1 | -0.4 | 7.3 | x | x | x | x | x
COc1ccc(CC(=O)c2ccc(OC3OC(CO)C(O)C(O)C3O)cc2O)cc1 (stereo unspecified) | -10.9 | -0.5 | x | x | x | x | x
CCOC(=O)c1cc2c(=O)n3cccc(C)c3nc2n(CCOC)c1=NC(C)=O | -4.6 | 70.4* | 87.4* | 87.0* | -10.7 | 94.5* | -3.4
CC(=O)Nc1ccc(NC(=O)CCC(=O)OCC(=O)c2ccc(F)cc2)cc1 | 1.5 | 4.0 | x | x | x | x | x
SMILES | PfM18AAP inh | RanGTP-Impb inh | Runt-SMMHC FRET | Hck-Nef inh | RBBP9 inhibitor | Runt-CBFb FRET | Runt-CBFb TRFRET
N#C/C(=C(/O)CO/N=C/c1ccccc1Cl)c1nc2ccccc2[nH]1 | 2.7 | 2.6 | 7.4 | 22.6 | -1.4 | 3.1 | x
Cc1ccc2nc3c(cc(C(=O)NCCCn4ccnc4)n3C)c(=O)n2c1 | 4.8 | -2.8 | 77.1* | 34.6 | -4.1 | 53.6* | -23.3
Cc1cc(=O)oc2c(CN3CCCCC3)c(O)c(Cl)cc12 | -2.5 | 8.8 | 134.5* | 124.8* | -0.4 | 62.1* | -6.2
COc1ccc(Cn2c3nc4ccccc4nc3c3c(=O)n(Cc4ccco4)c(C)nc32)cc1 | x | x | 47.5 | x | x | 51.8* | -29.2
O=C(CSCc1cc(=O)n2ccsc2n1)Nc1ccccc1 | -8.4 | -2.5 | x | x | x | x | x
CCCC(=O)Nc1nn(CC)c2nc3ccc(C)cc3cc12 | 0.9 | u | x | x | x | x | x
CC(C)(C)NS(=O)(=O)c1ccc(NC(=S)NC(=O)C2CCC2)cc1 | -2.2 | 1.8 | x | x | x | x | x
CCOC(=O)Cn1nc(C)c(NC(=O)COc2ccc(C)c(C)c2)c1C | -4.6 | 4.9 | 0.4 | 18.0 | 8.8 | 3.1 | x
Cc1onc(-c2ccccc2)c1C(=O)NC(=S)Nc1sc2c(c1C#N)CCCC2 | 14.1 | 0.2 | 37.0 | -2.9 | -3.0 | 50.8* | 10.1
CCOC(=O)c1ccc(N2N=C(C)/C(=C/C=C/c3ccco3)C2=O)cc1 | 4.1 | -0.2 | -12.8 | 8.0 | 11.6 | -4.4 | x
Cc1ccc(/C=c2\sc3nc(-c4ccco4)nn3c2=O)o1 | 11.6 | 12.4 | 28.6 | 12.7 | -3.5 | 53.2* | 88.5*
O=c1c2c(-c3ccccc3)csc2ncn1/N=C/c1c2ccccc2cc2ccccc12 | 3.1 | -63.9 | -46.4 | 15.6 | 5.7 | -26.7 | x
CC(C)N1CCc2c(sc(N)c2C#N)C1 | x | 68.5* | 141.6* | x | x | 59.0* | -2.6
COc1ccc2oc(=O)c(C(=O)NCc3ccccc3)cc2c1 | 4.1 | -2.3 | x | x | x | x | x
Fc1ccccc1C1CC(c2ccco2)=Nc2ccccc2S1 (stereo unspecified) | 13.3 | 2.2 | 2.6 | 10.6 | -6.0 | 50.4* | 22.0
Cc1cc(C)nc(SCNC(=O)c2ccccc2)n1 | 45.0* | -6.3 | 17.9 | 8.5 | 1.0 | 68.7* | -14.2
Cc1cccc2sc(N(CCN(C)C)C(=O)C3CCN(S(=O)(=O)c4cccs4)CC3)nc12 | x | -1.7 | x | x | x | x | x
Cc1[nH]n(-c2ccccc2)c(=O)c1C(C[N+](=O)[O-])c1ccccc1Cl (stereo unspecified) | 17.4 | -2.5 | 1.5 | -2.6 | -4.3 | 5.8 | x
